Experiments:
Assay type in all cases: cell-based, human
[1] = Raji cell viability by Trypan Blue staining; settings: human, Raji cells
Outline: (§1)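 Raji cells incubated 48 h at 37 °C in RPMI-1640 with 10 % FCS, n-butyric acid (4 mmol), TPA (32 pmol), and test compound at 0.32, 3.2, 16 or 32 nmol (10- to 1,000-fold of TPA). Viability was scored by Trypan Blue staining, and viability above 60 % was required to count as non-cytotoxic. Each concentration was run three times and averaged.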

[2] = tested on: TPA-induced EBV-EA expression in Raji cells; assay: EBV-EA activation assay; settings: for LogCurvP: log10 transformed response fingerprint (CurveP) of the four-dose EBV-EA data; for Exp. Act.: class from experimental LogCurvP, threshold 1.25
Raji cells = assay: Raji cell viability by Trypan Blue staining; settings: value in parentheses at 32 (1,000-fold of TPA); Trypan Blue staining
Outline: as §1

Row | SMILES | viability at 48 h, 32 nmol [1] [%] | LogCurvP [2] | Exp. Act. [2] | EBV-EA inhibition potency, comparison in words [2] | viability percentages of Raji cells (Raji cells) [%]
1 | COc1cccc(CN(C)C(=O)/C=C/c2cccc(O)c2)c1 [Compound 1, (E)-3-(3-hydroxyphenyl)-N-(3-methoxybenzyl)-N-methylacrylamide] | > 60 | 1.04 |  |  | 
2 | CN(Cc1cccc(O)c1)C(=O)/C=C/c1cccc(O)c1 [Compound 2, (E)-N-(3-hydroxybenzyl)-3-(3-hydroxyphenyl)-N-methylacrylamide] | > 60 | 1.04 | Marginal active (active/marginally active threshold at LogCurvP = 1.25) |  | 
3 | COc1cccc(/C=C/C(=O)NCc2cccc(OC)c2)c1 [Compound 3, (E)-N-(3-methoxybenzyl)-3-(3-methoxyphenyl)acrylamide] | > 60 | 1.04 | Marginal active (active/marginally active threshold at LogCurvP = 1.25) |  | 
4 | O=C(/C=C/c1cccc(O)c1)NCc1cccc(O)c1 [Compound 4, (E)-N-(3-hydroxybenzyl)-3-(3-hydroxyphenyl)acrylamide] | > 60 | 1.04 | Marginal active (active/marginally active threshold at LogCurvP = 1.25) |  | 
5 | COc1ccc(O)c(C(=O)/C=C/c2cccc(OC)c2OC)c1 [Compound 5, (E)-3-(2,3-dimethoxyphenyl)-1-(2-hydroxy-5-methoxyphenyl)prop-2-en-1-one] | > 60 | 1.43 | Active |  | 
6 | COc1ccc2c(c1)C(=O)CC(c1cccc(O)c1O)O2 (stereo not shown) [Compound 6, 2-(2,3-dihydroxyphenyl)-6-methoxychroman-4-one] | > 60 | 1.43 | Active |  | 
7 | O=C(/C=C/c1cccc(O)c1O)c1cc(O)ccc1O [Compound 7, (E)-3-(2,3-dihydroxyphenyl)-1-(2,5-dihydroxyphenyl)prop-2-en-1-one] | > 60 | 1.43 | Active | less potent than its ring-closed analog 9 | 
8 | COc1ccc2oc(-c3ccc(OC)c(OC)c3)cc(=O)c2c1 [Compound 8, 2-(3,4-dimethoxyphenyl)-6-methoxy-4H-chromen-4-one] | > 60 | 1.43 | Active |  | 
9 | O=c1cc(-c2ccc(O)c(O)c2)oc2ccc(O)cc12 [Compound 9, 2-(3,4-dihydroxyphenyl)-6-hydroxy-4H-chromen-4-one] | > 60 | 1.43 | Active | most potent analog among the tested compounds | 
10 | COc1ccc2oc(-c3ccc(O)c(OC)c3)cc(=O)c2c1 [Compound 10, 2-(4-hydroxy-3-methoxyphenyl)-6-methoxy-4H-chromen-4-one] | > 60 | 1.43 | Active |  | 
11 | COc1ccc2oc(-c3ccc(O)c(O)c3)cc(=O)c2c1 [Compound 11, 2-(3,4-dihydroxyphenyl)-6-methoxy-4H-chromen-4-one] | > 60 | 1.43 | Active |  | 
12 | COc1ccc(CCNC(=O)/C=C/c2ccc3c(c2)OCO3)cc1OC [Compound 13, (E)-3-(benzo[d] [1, 3]dioxol-5-yl)-N-(3,4-dimethoxyphenethyl)acrylamide] |  | 1.04 | Marginal active (active/marginally active threshold at LogCurvP = 1.25) |  | > 60
13 | O=C(/C=C/c1ccc2c(c1)OCO2)NCCc1ccc(Cl)cc1 [Compound 14, (E)-3-(benzo[d] [1, 3]dioxol-5-yl)-N-(4-chlorophenethyl)acrylamide] |  | 0.85 | Marginal active (active/marginally active threshold at LogCurvP = 1.25) |  | > 60
14 | O=C(/C=C/c1ccc2c(c1)OCO2)NCCCc1ccccc1 [Compound 15, (E)-3-(benzo[d] [1, 3]dioxol-5-yl)-N-(3-phenylpropyl)acrylamide] |  | 1.04 | Marginal active (active/marginally active threshold at LogCurvP = 1.25) |  | > 60
15 | CN(C)CCCNC(=O)/C=C/c1ccc2c(c1)OCO2 [Compound 16, (E)-3-(benzo[d] [1, 3]dioxol-5-yl)-N-(3-(dimethylamino)propyl)acrylamide] |  | 0.85 | Marginal active (active/marginally active threshold at LogCurvP = 1.25) |  | > 60
16 | COC(=O)COc1cccc2ccccc12 [Compound 17, Methyl 2-(naphthalen-1-yloxy)acetate] | > 60 | 1.04 | Marginal active (active/marginally active threshold at LogCurvP = 1.25) |  | 
17 | O=C(O)COc1cccc2ccccc12 [Compound 18, 2-(naphthalen-1-yloxy)acetic acid] | > 60 | 1.04 | Marginal active (active/marginally active threshold at LogCurvP = 1.25) |  | 
18 | COc1cc(/C=C/C(=O)CC(=O)/C=C/c2ccc(O)c(OC)c2)ccc1O [Curcumin, reference compound] | > 60 | 1.43 | Active |  | 

Reference: PMC5600879 (Journal of computer-aided molecular design, 2014)
